# Assay results from ChEMBL document CHEMBL4411265, “Bioactive Pentacyclic Triterpenes from the Root Bark Extract of Myrianthus arboreus, a Species Used Traditionally to Treat Type-2 Diabetes” (J Nat Prod, 2018).
# Columns and labels:
# [1] = biological target: T1, Glucose-6-phosphatase catalytic subunit 1 (Rattus norvegicus) (UniProt P43428); test: Inhibition of glucose-6-phosphatase in rat […] cells at MNTD using glucose-6-phosphate as substrate preincubated overnight followed by substrate addition and measured after 40 mins relative to control; format: cell-based
# T1 sequence (whole entry): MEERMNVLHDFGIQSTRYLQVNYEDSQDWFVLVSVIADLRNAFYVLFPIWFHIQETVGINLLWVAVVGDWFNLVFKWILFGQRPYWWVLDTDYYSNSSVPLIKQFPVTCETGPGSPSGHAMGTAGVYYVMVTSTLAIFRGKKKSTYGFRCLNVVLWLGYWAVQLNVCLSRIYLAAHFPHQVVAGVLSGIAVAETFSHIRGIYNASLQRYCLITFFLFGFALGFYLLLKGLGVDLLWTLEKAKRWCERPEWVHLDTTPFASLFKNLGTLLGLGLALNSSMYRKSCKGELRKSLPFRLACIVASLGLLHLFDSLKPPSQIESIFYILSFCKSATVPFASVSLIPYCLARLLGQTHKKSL
# Procedure, shortened: (§1)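 H4IIE rat hepatoma cells at 90% confluence treated overnight at maximal nontoxic concentration, 0.1% DMSO vehicle. Lysis in phosphate buffer with 0.05% Triton; lysate incubated with glucose-6-phosphate buffer 40 min at 37 °C. Released glucose read by glucose kit against standard curve, normalized to BCA protein; percent change from vehicle. Means of three experiments in triplicate.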
# [2] = biological target: T2, Glucose-6-phosphatase catalytic subunit 1 (Rattus norvegicus, UniProt P43428); test: Inhibition of glucose-6-phosphatase in rat H42E cells using glucose-6-phosphate as substrate preincubated overnight followed by substrate addition and measured after 40 mins; format: cell-based; procedure, shortened: as §1
# T2 sequence (P43428 whole entry): T1 sequence (whole entry)
# [3] = biological target: RAC-alpha serine/threonine-protein kinase (Rattus norvegicus) (UniProt P47196); test: Activation of Akt in rat […] cells assessed as increase in ratio of phosphorylated Akt to total AKt level at MNTD after 18 hrs by Western blot analysis relative to control; format: cell-based
# Chain of RAC-alpha serine/threonine-protein kinase (Rattus norvegicus) (P47196 whole entry): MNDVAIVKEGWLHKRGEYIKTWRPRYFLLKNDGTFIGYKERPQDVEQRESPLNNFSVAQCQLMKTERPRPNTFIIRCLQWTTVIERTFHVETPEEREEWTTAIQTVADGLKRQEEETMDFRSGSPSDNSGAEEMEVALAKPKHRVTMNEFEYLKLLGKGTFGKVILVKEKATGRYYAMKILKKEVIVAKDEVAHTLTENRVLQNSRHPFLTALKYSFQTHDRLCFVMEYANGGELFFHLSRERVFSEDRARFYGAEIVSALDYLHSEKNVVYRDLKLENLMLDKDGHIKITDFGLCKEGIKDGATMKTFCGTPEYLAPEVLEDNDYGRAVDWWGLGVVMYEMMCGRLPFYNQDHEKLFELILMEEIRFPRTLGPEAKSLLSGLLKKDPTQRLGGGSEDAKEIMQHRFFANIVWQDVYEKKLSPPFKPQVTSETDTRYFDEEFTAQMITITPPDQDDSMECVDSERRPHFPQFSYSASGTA
# Procedure, shortened: (§2)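 Confluent H4IIE rat hepatoma cells (DMEM, 10% FBS) or HepG2 human hepatoma cells (DMEM/F12, 10% FBS) exposed 18 h to samples at maximal nontoxic concentration, 0.1% DMSO vehicle; RIPA lysates, 40 μg protein by SDS-PAGE, nitrocellulose blotting, 5% milk block. Antibodies against p-Akt Thr308/Akt, p-AMPKα Thr172/AMPK, p-GSK-3 Ser9/GSK-3, HRP secondary, ECL detection. Phospho/total ratio relative to DMSO; three independent passages.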
# [4] = biological target: T3, Glycogen synthase kinase-3 (Homo sapiens) (UniProt P49840+P49841); test: Activation of GSK3 phosphorylation in human HepG2 cells at MNTD after 18 hrs by Western blot analysis relative to control; format: cell-based; procedure, shortened: as §2
# T3 sequence (P49840 whole entry, looked up): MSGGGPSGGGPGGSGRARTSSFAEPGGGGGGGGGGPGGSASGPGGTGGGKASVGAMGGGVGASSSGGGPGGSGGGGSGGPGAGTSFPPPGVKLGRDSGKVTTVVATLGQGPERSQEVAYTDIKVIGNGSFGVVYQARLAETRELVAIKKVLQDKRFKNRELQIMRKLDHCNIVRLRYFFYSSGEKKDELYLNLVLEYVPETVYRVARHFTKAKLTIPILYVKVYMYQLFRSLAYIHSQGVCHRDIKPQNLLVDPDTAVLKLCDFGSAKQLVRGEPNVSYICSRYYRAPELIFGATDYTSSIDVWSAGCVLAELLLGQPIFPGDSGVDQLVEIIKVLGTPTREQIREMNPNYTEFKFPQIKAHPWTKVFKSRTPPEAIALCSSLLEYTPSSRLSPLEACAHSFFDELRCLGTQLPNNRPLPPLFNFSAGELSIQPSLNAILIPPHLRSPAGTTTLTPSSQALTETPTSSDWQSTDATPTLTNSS
# T3 sequence (P49841 whole entry, looked up): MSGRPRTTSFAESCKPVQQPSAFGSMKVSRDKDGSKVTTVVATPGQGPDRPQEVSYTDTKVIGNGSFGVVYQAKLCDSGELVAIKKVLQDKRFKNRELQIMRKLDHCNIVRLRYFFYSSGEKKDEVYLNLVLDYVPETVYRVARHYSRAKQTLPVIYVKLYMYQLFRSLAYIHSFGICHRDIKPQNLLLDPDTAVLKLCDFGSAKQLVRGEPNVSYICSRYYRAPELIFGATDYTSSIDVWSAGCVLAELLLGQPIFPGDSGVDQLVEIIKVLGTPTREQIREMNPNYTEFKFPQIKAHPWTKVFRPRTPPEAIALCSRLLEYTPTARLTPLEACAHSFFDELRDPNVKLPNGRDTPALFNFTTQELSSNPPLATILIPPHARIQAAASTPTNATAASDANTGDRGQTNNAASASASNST
# [5] = biological target: T4, Glycogen [starch] synthase, liver (Homo sapiens, UniProt P54840); test: Activation of insulin-stimulated glycogen synthase in human HepG2 cells using [U-14C]UDP glucose as substrate preincubated for 18 hrs followed by insulin stimulation and measured after 15 mins by beta-counting method; format: cell-based
# T4 sequence (P54840 whole entry): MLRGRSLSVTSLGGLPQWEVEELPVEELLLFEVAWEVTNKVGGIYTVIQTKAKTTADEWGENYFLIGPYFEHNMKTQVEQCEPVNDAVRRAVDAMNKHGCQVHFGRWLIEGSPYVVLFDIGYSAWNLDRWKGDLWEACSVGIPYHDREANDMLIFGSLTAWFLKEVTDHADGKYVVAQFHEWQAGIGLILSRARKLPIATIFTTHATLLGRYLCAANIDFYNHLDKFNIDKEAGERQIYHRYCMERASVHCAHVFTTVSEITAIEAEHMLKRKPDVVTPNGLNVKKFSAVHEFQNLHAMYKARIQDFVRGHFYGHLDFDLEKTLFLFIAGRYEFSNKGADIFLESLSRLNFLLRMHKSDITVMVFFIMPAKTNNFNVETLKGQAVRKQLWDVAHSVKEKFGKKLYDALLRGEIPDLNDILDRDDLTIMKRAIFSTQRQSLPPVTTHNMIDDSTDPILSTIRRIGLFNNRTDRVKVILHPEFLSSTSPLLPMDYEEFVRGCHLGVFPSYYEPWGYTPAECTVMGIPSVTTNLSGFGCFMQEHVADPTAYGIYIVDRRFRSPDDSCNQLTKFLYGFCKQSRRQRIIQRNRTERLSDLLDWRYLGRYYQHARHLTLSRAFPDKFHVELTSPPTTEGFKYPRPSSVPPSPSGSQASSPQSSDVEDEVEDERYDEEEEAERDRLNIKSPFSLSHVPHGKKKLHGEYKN
# [6] = organism: Rattus norvegicus; test: Activation of AMPK in rat […] cells assessed as increase AMPK phosphorylation at MNTD after 18 hrs by Western blot analysis relative to control; format: cell-based; procedure, shortened: as §2
# [7] = biological target: T5, Glycogen [starch] synthase, liver (Homo sapiens) (UniProt P54840); test: Activation of insulin-stimulated glycogen synthase in human HepG2 cells at MNTD using [U-14C]UDP glucose as substrate preincubated for 18 hrs followed by insulin stimulation and measured after 15 mins by beta-counting method relative to control; format: cell-based
# T5 sequence (whole entry): T4 sequence (P54840 whole entry)
# [8] = Solubility of the compound in DMSO; format: physicochemical
# [9] = biological target: T3, Glycogen synthase kinase-3 (Homo sapiens); test: Activation of GSK3 in human HepG2 cells assessed as increase in ratio of phosphorylated GSK3 to total GSK3 level at MNTD after 18 hrs by Western blot analysis relative to control; format: cell-based; procedure, shortened: as §2
Compound,inhibition [1] [%],IC50 [2] [µM],fold change (FC) [3],fold change (FC) [4],EC50 [5] [µM],fold change (FC) [7],fold change (FC) [9],fold change (FC) [6],solubility [8]
COc1cc(/C=C/C(=O)O[C@H]2[C@H](OC(C)=O)C[C@]3(C)[C@H]4CC=C5[C@H]6[C@](C(=O)O)(CC[C@@H](C)[C@@]6(C)O)CC[C@@]5(C)[C@]4(C)CC[C@H]3C2(C)C)ccc1O,18 to 32,4.8,2.2 to 4.8,2,4.1,1.5 to 3.5,,2.2 to 3.5,
CC[C@H](CC[C@@H](C)[C@H]1CC[C@H]2[C@@H]3CC=C4C[C@@H](O)CC[C@]4(C)[C@H]3CC[C@]12C)C(C)C [BETA-SITOSTEROL],,,,,,,,,Insoluble
CC[C@H](/C=C/[C@@H](C)[C@H]1CC[C@H]2[C@@H]3CC=C4C[C@@H](O)CC[C@]4(C)[C@H]3CC[C@]12C)C(C)C [STIGMASTEROL],,,,,,,,,Insoluble
COc1cc(/C=C/C(=O)O[C@H]2[C@H](O)C[C@]3(C)[C@H]4CC=C5[C@H]6[C@](C(=O)O)(CC[C@@H](C)[C@@]6(C)O)CC[C@@]5(C)[C@]4(C)CC[C@H]3C2(C)C)ccc1O,18 to 32,,2.2 to 4.8,,,1.5 to 3.5,1.8,2.2 to 3.5,

# Second part, led by results:
inhibition [1] [%],IC50 [2] [µM],fold change (FC) [3],fold change (FC) [4],EC50 [5] [µM],fold change (FC) [7],fold change (FC) [9],Compound,fold change (FC) [6],solubility [8]
18 to 32,,2.2 to 4.8,2,,1.5 to 3.5,,C[C@H]1[C@H](C)CC[C@]2(C(=O)O)CC[C@]3(C)C(=CC[C@@H]4[C@@]5(C)CC[C@H](O)C(C)(C)[C@@H]5CC[C@]43C)[C@H]12,2.2 to 3.5,
,,,2,,,,NC(=O)c1ncn([C@@H]2O[C@H](CO)[C@@H](O)[C@H]2O)c1N,,
